Reference: ChEMBL document CHEMBL1681758, “Synthesis and in vitro anti-HSV-1 activity of a novel Hsp90 inhibitor BJ-B11” (Bioorg Med Chem Lett, 2011)
Calls of active or inactive are those of the source. No cut-off for these calls is given here.

Columns and labels:
Human alphaherpesvirus 1 [1] = test: Antiviral activity against HSV1 infected in african green monkey Vero cells assessed as reduction of UL52 expression at 1 uM after up to 24 hrs by RT-PCR analysis; type: functional, organism-based
Method in brief: (§1)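 Vero monolayer infected with HSV-1 (MOI = 1) with or without 1 µM compound. RNA extracted at 3, 6 and 12 hpi, reverse transcribed, and serially diluted cDNA used for real-time PCR of UL54, UL52 and UL27. Mean ± SD, n = 3; Student's t-test against untreated controls.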

[2] = Therapeutic index, ratio of CC50 for african green monkey Vero cells to EC50 for HSV2; type: cell-based; details: read-out: TI
Method in brief: (§2)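 TI calculated as CC50 (Vero, MTT) divided by EC50 (Vero, plaque reduction) for the respective HSV type.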

Human alphaherpesvirus 2 [3] = test: Antiviral activity against HSV2 infected in african green monkey Vero cells assessed as inhibition of viral replication by plaque reduction assay; type: functional, organism-based; details: Human alphaherpesvirus 2, Vero
Method in brief: (§3)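 Vero cells; plaque reduction assay at concentrations found non-cytotoxic by MTT. EC50 is the concentration inhibiting 50% of HSV replication. Mean ± SD of three independent experiments.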

[4] = Therapeutic index, ratio of CC50 for african green monkey Vero cells to EC50 for HSV1; type: cell-based; details: read-out: TI; method in brief: as §2
Human alphaherpesvirus 1 [5] = test: Antiviral activity against HSV1 infected in african green monkey Vero cells assessed as reduction of UL27 expression at 1 uM after up to 24 hrs by RT-PCR analysis; type: functional, organism-based; method in brief: as §1
[6] = Cytotoxicity against african green monkey Vero cells by MTT assay; type: cell-based; details: chlorocebus sabaeus
Method in brief: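 Vero cells; MTT viability read-out. CC50 taken as concentration reducing cell viability by 50%. Mean ± SD of three independent experiments.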

Human alphaherpesvirus 1 [7] = test: Antiviral activity against HSV1 infected in african green monkey Vero cells assessed as reduction of UL54 expression at 1 uM after up to 24 hrs by RT-PCR analysis; type: functional, organism-based; method in brief: as §1
Human alphaherpesvirus 1 [8] = test: Antiviral activity against HSV1 infected in african green monkey Vero cells assessed as inhibition of viral replication by plaque reduction assay; type: functional, organism-based; details: Human alphaherpesvirus 1, Vero; method in brief: as §3
Influenza A virus = test: Antiviral activity against Influenza A virus H1N1 infected in african green monkey Vero cells assessed as inhibition of virus-induced cytopathic effect; type: functional, organism-based
Coxsackievirus B3 = test: Antiviral activity against Coxsackievirus B3 infected in african green monkey Vero cells assessed as inhibition of virus-induced cytopathic effect; type: functional, organism-based
Human alphaherpesvirus 1 [9] = test: Antiviral activity against HSV1 infected in african green monkey Vero cells assessed as log reduction of viral yield at 1 uM treated after 6 hrs post infection by plaque assay; type: functional
Method in brief: (§4)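 HSV-1 at MOI = 1 in Vero cells, compound at 1 µM in time-of-addition and time-of-removal schedules. Cultures harvested at 24 hpi; virus yield titrated by plaque assay.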

Human alphaherpesvirus 2 [10] = test: Antiviral activity against HSV2 infected in african green monkey Vero cells assessed as inhibition of virus-induced cytopathic effect; type: functional, organism-based
Human orthopneumovirus = test: Antiviral activity against Human respiratory syncytial virus infected in african green monkey Vero cells assessed as inhibition of virus-induced cytopathic effect; type: functional, organism-based
Human alphaherpesvirus 1 [11] = test: Antiviral activity against HSV1 infected in african green monkey Vero cells assessed as log reduction of viral yield at 1 uM treated after 9 hrs post infection by plaque assay; type: functional; method in brief: as §4
Human alphaherpesvirus 1 [12] = test: Antiviral activity against HSV1 infected in african green monkey Vero cells assessed as inhibition of virus-induced cytopathic effect; type: functional, organism-based
Human alphaherpesvirus 1 [13] = test: Antiviral activity against HSV1 infected in african green monkey Vero cells assessed as inhibition DNA synthesis at 1 uM after 24 hrs by RT-PCR analysis; type: functional, organism-based
Method in brief: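 Vero monolayer infected with HSV-1 (MOI = 1) with or without 1 µM compound. DNA extracted at 24 hpi; UL52 quantified by real-time PCR. Mean ± SD, n = 3; Student's t-test against untreated controls.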

Human alphaherpesvirus 1 [14] = test: Antiviral activity against HSV1 infected in african green monkey Vero cells assessed as log reduction of viral yield at 1 uM after drug washout by plaque assay; type: functional; method in brief: as §4
Human alphaherpesvirus 1 [15] = test: Antiviral activity against HSV1 infected in african green monkey Vero cells assessed as log reduction of viral yield at 1 uM treated after 24 hrs post infection by plaque assay; type: functional; method in brief: as §4

SMILES | Activity (Human alphaherpesvirus 1 [1]) | selectivity ratio [2] | EC50 (Human alphaherpesvirus 2 [3]) [nM] | selectivity ratio [4] | Activity (Human alphaherpesvirus 1 [5]) | CC50 [6] [nM] | Activity (Human alphaherpesvirus 1 [7]) | EC50 (Human alphaherpesvirus 1 [8]) [nM] | inhibition (Influenza A virus) | inhibition (Coxsackievirus B3) | PFU/ml (Human alphaherpesvirus 1 [9]) | inhibition (Human alphaherpesvirus 2 [10]) | inhibition (Human orthopneumovirus) | PFU/ml (Human alphaherpesvirus 1 [11]) | inhibition (Human alphaherpesvirus 1 [12]) | inhibition (Human alphaherpesvirus 1 [13]) | PFU/ml (Human alphaherpesvirus 1 [14]) | PFU/ml (Human alphaherpesvirus 1 [15])
Nc1nc2c(ncn2COCCO)c(=O)[nH]1 [ACYCLOVIR] | Active | > 116 | 1720 | > 172 | Active | > 200000 | inactive | 1160 | – | – | – | – | – | – | – | – | – | –
CC(=O)OC1CCC(Nc2cc(-n3nc(C)c4c3CC(C)(C)CC4=O)ccc2C(N)=O)CC1 (stereo unspecified) | Active | 59.2 | 600 | 84.5 | Active | 35500 | inactive | 420 | inactive | inactive | 7.13 | Active | inactive | 6.67 | Active | Active | 6.14 | 7.09
